Screens (PubChem BioAssay)
In the library only some 3.1% were active in any assay of this set; here they are far more common.
OX1R antag-1: blocks the human orexin 1 receptor; inhibition, % at 5 µM; CHO/OX1R cells, Fluo-8 calcium fluorescence, orexin A; O43613; actives 0.43% (n = 330,000);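 active = inhibition above its plate's threshold, mean inhibition of all tested compounds on the plate plus 3 SD, cut at about 37% in these data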
Target sequence (O43613 whole entry, looked up): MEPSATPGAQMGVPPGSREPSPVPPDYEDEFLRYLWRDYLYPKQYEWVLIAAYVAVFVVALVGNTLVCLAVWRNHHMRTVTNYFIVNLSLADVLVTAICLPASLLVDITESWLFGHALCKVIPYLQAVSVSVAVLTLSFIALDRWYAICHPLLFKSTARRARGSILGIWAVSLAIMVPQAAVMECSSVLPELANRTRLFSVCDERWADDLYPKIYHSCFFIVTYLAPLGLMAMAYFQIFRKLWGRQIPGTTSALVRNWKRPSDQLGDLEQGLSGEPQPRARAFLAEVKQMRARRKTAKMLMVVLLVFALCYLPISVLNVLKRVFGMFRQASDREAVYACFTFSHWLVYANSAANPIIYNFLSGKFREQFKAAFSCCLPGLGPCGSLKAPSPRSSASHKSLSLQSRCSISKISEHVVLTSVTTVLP
GalR3 antagonist: antagonists of human GalR3. inhibition, % at 3 µM. actives 0.44% (n = 360,000). AID 651719. HEK293 GalR3-CNG cAMP membrane potential fluorescence; galR3 body fused to GalR1 C-terminus;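 active = inhibition above the screen-wide average plus 3 SD, cut at about 13% in these data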;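 also: forskolin and galanin both at EC90 stimulate the cells; cAMP rise reported by CNG channel membrane potential dye signal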
OX1R antag-2: antagonists of human orexin 1 receptor (OX1R). actives 1.8% (n = 330,000). O43613. inhibition, % at 6.6 µM. OX1R-expressing cells, FRET antagonist read-out; in the data active = inhibition mostly above about 38%, no sharp cut-off; inactive = mostly below about 40%
GPR7 antagonist: human neuropeptides B/W receptor 1 antagonism; P48145; GPR7-expressing cells, fluorescence antagonist assay; inhibition, % at 4.4 µM; actives 1.1% (n = 290,000); in the data active = inhibition above about 16%, passing the limit was not always enough;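 also: cells stimulated with the agonist NPW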
Target sequence (P48145 whole entry, looked up): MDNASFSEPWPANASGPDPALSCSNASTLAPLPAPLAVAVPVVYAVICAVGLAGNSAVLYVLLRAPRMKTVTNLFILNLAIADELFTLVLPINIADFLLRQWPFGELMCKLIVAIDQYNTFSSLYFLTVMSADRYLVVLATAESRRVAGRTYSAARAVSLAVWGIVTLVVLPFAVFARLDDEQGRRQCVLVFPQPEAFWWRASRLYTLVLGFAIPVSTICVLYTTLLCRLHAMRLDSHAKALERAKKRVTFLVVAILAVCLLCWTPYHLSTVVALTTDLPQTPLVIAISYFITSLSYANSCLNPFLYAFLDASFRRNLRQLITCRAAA
CHO parental Ca: counter-screen for OX1R antagonists: effect in parental CHO cells; parental CHO-K1, ATP-induced calcium, Fluo-8 fluorescence; inhibition, % at 5.6 µM; actives 0.63% (n = 330,000); AID 463079;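 active = inhibition above that plate's mean sample inhibition plus 3 SD, cut at about 26% in these data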
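Test system: parental CHO cells; detection: calcium-sensitive Fluo-8 fluorescence; evaluation: percent inhibition of calcium signal; also added: ATP as calcium-mobilizing challenge; repeats: one well per compound; control set: ATP-challenged DMSO wells low, unchallenged DMSO wells high; compound: single nominal dose of 5.6 µM per compound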
Of the large screens only hits and unclear results are named; the others gave an inactive call.

Cc1ccc(C(=O)OCC(=O)N2CCNC2=O)c(C)c1	none (no result: OX1R antag-1, OX1R antag-2, GPR7 antagonist, CHO parental Ca)
O=C(CCCc1c[nH]c2ccccc12)Nc1ccc(S(=O)(=O)Nc2ncccn2)cc1	none
O=C(OCc1nnc(-c2ccc([N+](=O)[O-])cc2)o1)C1CCN(C(=O)c2ccc(F)cc2)CC1	OX1R antag-2 38.5 (no result: GPR7 antagonist)
O=C(Nc1ccc2c(c1)OCCO2)C1c2ccccc2OCC(=O)N1C1CC1 (stereo not drawn)	none (no result: OX1R antag-1, OX1R antag-2, GPR7 antagonist, CHO parental Ca)
CCN1/C(=C/c2ccc3ccccc3[n+]2CC)C=Cc2ccccc21	GalR3 antagonist 53, OX1R antag-2 100, GPR7 antagonist 53, CHO parental Ca 71
COC(=O)c1ccccc1NC(=O)C/C(C)=N/NC(=O)Cc1ccc(Cl)cc1	none
O=C(CN1CCOCC1)Nc1nc2ccc([N+](=O)[O-])cc2s1	OX1R antag-2 61.9
Cc1ccc(S(=O)(=O)N(CCC(=O)NCc2ccccc2F)c2ccccc2)cc1	OX1R antag-2 25 (no result: GPR7 antagonist)
CN(Cc1ccccc1)S(=O)(=O)c1ccc(NS(=O)(=O)Cc2ccccc2)cc1	OX1R antag-1 42, OX1R antag-2 44, CHO parental Ca 40
COc1cc(CCC(=O)N2CCN(c3ccc([N+](=O)[O-])cc3)CC2)cc(OC)c1OC	none
Cc1cc(O)c(-c2cc(C(=O)Nc3ccc(S(=O)(=O)N4CCOCC4)cc3)[nH]n2)cc1C	none
COC1CC(=O)C2OC(c3ccccc3)OCC2O1 (stereo not drawn)	none (no result: OX1R antag-1, OX1R antag-2, GPR7 antagonist, CHO parental Ca)
CC(=O)Nc1cc2c(cc1NC(=O)Cn1nc(-c3ccc4c(c3)OCCO4)ccc1=O)OCCO2	none
COc1ccc(C(=O)OC(C)C(=O)NC2CCCCC2C)cc1S(=O)(=O)N1CCOCC1 (stereo not drawn)	none (no result: GPR7 antagonist)
Cc1ccc(N=Nc2ccc(O)cc2)c(Br)c1	CHO parental Ca 56
CCCCc1c(-c2ccccc2OC)ncn1Cc1ccc(OC)c(Cl)c1	none (no result: OX1R antag-1, OX1R antag-2, GPR7 antagonist, CHO parental Ca)
COc1cccc(N=Nc2ccc3cccnc3c2O)c1	OX1R antag-1 53.0, CHO parental Ca 83.1
Cc1ccc2oc(-c3cccc(NC(=O)c4ccccn4)c3)nc2c1	OX1R antag-2 68
CCc1cccc(NS(=O)(=O)c2ccc3c(c2)NC(=O)C(C)S3)c1 (stereo not drawn)	CHO parental Ca 52.9
O=C(Nc1c(Cl)ccc2nsnc12)c1ccc([N+](=O)[O-])o1	OX1R antag-2 57
COc1ccc(OC)c(CCNC(=O)c2cccc(NC(=O)C3=C(C)OCCS3)c2)c1	OX1R antag-2 41
Cc1ccc(C)c(NC(=O)c2cc(-c3cc(C)ccc3O)n[nH]2)c1	CHO parental Ca 32
NC(Cc1ccc(F)cc1)c1csc(Nc2ccc(S(N)(=O)=O)cc2)n1 (stereo not drawn)	none (no result: OX1R antag-1, OX1R antag-2, GPR7 antagonist, CHO parental Ca)
Cc1cc2cc(OCC(=O)O)ccc2n1C	OX1R antag-2 59
Cc1nc(SC(C)C(=O)NC2CCCC2)c2ccccc2n1 (stereo not drawn)	none (no result: GPR7 antagonist)
CC1Sc2ccc(S(=O)(=O)N3CCC(C(=O)Nc4cccc(Cl)c4)CC3)cc2NC1=O (stereo not drawn)	CHO parental Ca 57.9
Cc1ccc(S(=O)(=O)N2CCN(c3ncnc4sccc34)CC2)cc1	CHO parental Ca 37.4
CCc1nnc(NC(=O)CSc2nnc(CNC(=O)c3ccccc3F)n2C)s1	none
O=C1Nc2ccc(Br)cc2C12NNc1ccccc1O2 (stereo not drawn)	OX1R antag-1 60, CHO parental Ca 78
O=C(Nc1cccc2ccccc12)/C(=C\c1cccc([N+](=O)[O-])c1)NC(=O)c1cccs1	OX1R antag-2 56
O=C(CSc1cccc[n+]1[O-])Nc1ccc(C(F)(F)F)cc1[N+](=O)[O-]	none
COc1cccc(CN(C)C(=O)c2cc(COc3c(F)cccc3F)on2)c1	none
COc1ccc(C(=O)OCC(=O)Nc2ncc([N+](=O)[O-])s2)cc1OC	none (no result: GPR7 antagonist)
CC(C)Nc1nc(Nc2ccc(Cl)cc2F)c2sccc2n1	none (no result: OX1R antag-1, OX1R antag-2, GPR7 antagonist, CHO parental Ca)
COc1ccc(C(=O)CSC2=NS(=O)(=O)c3cc(Cl)ccc3N2)cc1	OX1R antag-2 61.9 (no result: GPR7 antagonist)
COc1ccc(OC)c(NC(=O)c2cc(-c3cc(C)cc(C)c3O)n[nH]2)c1	OX1R antag-2 62
O=C(Nc1ccc(S(=O)(=O)N2CCOCC2)cc1)c1cc(-c2cc(Cl)ccc2O)n[nH]1	GPR7 antagonist 20
COc1ccc(C/C(N)=N/OC(=O)C(c2ccccc2)c2ccccc2)cc1OC	OX1R antag-1 54
O=C(c1cc2ccc([N+](=O)[O-])cc2oc1=O)N1CCOCC1	OX1R antag-2 56.5
Cc1cc(Nc2cc(C(F)(F)F)cc(C(F)(F)F)c2)cc(=O)n1-c1cc(C(F)(F)F)cc(C(F)(F)F)c1	none (no result: OX1R antag-1, OX1R antag-2, GPR7 antagonist, CHO parental Ca)
O=C(OCC(=O)N1CCCCC1)c1ccc2c(c1)C(=O)N(Cc1ccco1)C2=O	OX1R antag-2 33 (no result: GPR7 antagonist)
CCCCNC(=O)C1(C)CCN1Cc1ccc(C#N)cc1 (stereo not drawn)	none (no result: OX1R antag-1, OX1R antag-2, GPR7 antagonist, CHO parental Ca)
Cc1cccc(CN2CCSCCS2(=O)=O)c1	none (no result: OX1R antag-1, OX1R antag-2, GPR7 antagonist, CHO parental Ca)
Cn1c(=O)c(NCCc2ccccc2)c2c3c(cccc31)C(=O)c1ccccc1-2	OX1R antag-1 108, GPR7 antagonist 64, CHO parental Ca 100
Cc1cccc(-c2cc3nc(C)cc(C)n3n2)c1	OX1R antag-2 65
N#C/C(=C\c1c[nH]c2ccc(Br)cc12)c1ccccn1	OX1R antag-1 60, OX1R antag-2 83
Cc1ccc(C(=O)N/C(=C\c2ccc(Br)cc2)c2nc(=S)[nH][nH]2)cc1	none
O=C(Nc1ccc2c(c1)OCO2)c1cc(C2CCCCN2C(=O)CCc2ccccc2)on1 (stereo not drawn)	none (no result: OX1R antag-1, OX1R antag-2, GPR7 antagonist, CHO parental Ca)
C/C(Cn1nnc([N+](=O)[O-])n1)=N\NC(=O)c1cccc(Cl)c1	none
COc1cc(N2CCCC2)c(OC)cc1/C=C(/C#N)c1cccc(F)c1	OX1R antag-1 46, CHO parental Ca 51 (no result: GalR3 antagonist)
COc1cccc(CC(=O)NNC(=O)CN(C)S(=O)(=O)c2ccc(C)cc2)c1	none (no result: GPR7 antagonist)
CSc1cccc(NC(=O)CN(C)S(=O)(=O)c2ccccc2)c1	OX1R antag-2 50
CCCCN(CCCC)Cc1ccc(C(=O)NNC(=O)Nc2ccccc2)o1	none
O=c1cc(-c2c(F)c(F)c(F)c(F)c2F)oc2ccccc12	none
NC(=O)C(CC(=O)O)NC(=O)[C@@H]1CCOc2c(I)cc([N+](=O)[O-])cc2C(=O)N[C@@H](CCC(=O)O)C(=O)N[C@@H](CO)C(=O)N1 (stereo partly drawn)	OX1R antag-2 70 (no result: GalR3 antagonist)
COC(=O)[C@H](CCSC)NC(=O)Nc1cc(OC)cc(OC)c1	none
CN(C(=O)c1ccc(NC(=O)Cc2cccc(NC(=O)C3CCN(C(=O)CCc4ccccc4)CC3)c2)cc1)C1CC1	none (no result: OX1R antag-1, OX1R antag-2, GPR7 antagonist, CHO parental Ca)
O=c1[nH]c(=S)[nH]c2nc(-c3ccccc3)cnc12	OX1R antag-2 63.2 (no result: GPR7 antagonist)
O=c1c2cc(F)ccc2sn1-c1ccc(F)cc1	OX1R antag-2 32 (no result: GalR3 antagonist, GPR7 antagonist)
CCOC(=O)COn1c(=O)c(-c2ccc(OC)c(OC)c2)[n+]([O-])c2ccccc21	OX1R antag-2 51
CSC1=NSC2=NC(=O)/C(=C/c3coc4ccc(O)cc4c3=O)C(=N)N12	OX1R antag-1 46.7, CHO parental Ca 36.8
COc1cc(CNc2ncnc3c2ncn3[C@H]2CN(CCc3ccccc3)C[C@@H](CO)O2)cc(OC)c1OC	none (no result: OX1R antag-1, OX1R antag-2, GPR7 antagonist, CHO parental Ca)
CN1OC[C@@H]2CN[C@H](c3ccc(-n4ccnc4)cc3)C[C@@H]21	none (no result: OX1R antag-1, OX1R antag-2, GPR7 antagonist, CHO parental Ca)
